# Assay results from PubChem BioAssay.
# The source made the active and inactive calls.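 Rule for the calls, unless noted: active = fluorescence slope after compound addition differing from the mean of all screened samples at 99.7% confidence, in either direction; inactive = the rest.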
# Legend:
# [1] = inhibitors of TNFa-induced NFkB p65 translocation, primary screen, imaging, HUVEC, MLSMR starter and 10KST1 sets (AID 438;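 active = inhibition above 20% together with a positive visual image hit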;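 note: compound added about 3h40 before a 20 min TNFalpha stimulation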;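 for inhibition: signal is the nuclear over cytoplasmic p65 intensity ratio per well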); details: HUVEC TNFa-induced p65 nuclear translocation; cell count: measured here: nuclei count (cytotoxicity indicator), at 2.08 µM; inhibition: at 2 µM, stronger effect = higher value, 0% TNFa-plus-vehicle, 100% no-TNFa wells
# [2] = inhibitors of mutant huntingtin aggregation, primary screen, imaging, exon1htt(103Q)mCFP cells, high-content imaging (AID 483;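 active = visual image review flags a hit and inhibition of aggregation exceeds 20%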;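 note: compound exposure lasted 3 days before fixation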;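 for nuclei count: percent of the per-plate median nuclei count of sample wells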); details: exon1htt(103Q)mCFP cell line, aggregate imaging, at 2 µM; inhibition of aggregation: stronger effect = higher value; nuclei count: measured here: cell count, toxicity
# [3] = inhibitors of E-selectin induction by TNFa, primary screen, imaging, HUVEC, immunofluorescence, MLSMR starter and 10KST1 sets (AID 487;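 active = visually confirmed hit in the image check and inhibition above 20%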;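 for inhibition: signal is fraction of cell area covered by stained E-selectin grains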;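 for nuclei count: 100% = median nuclei count of all wells on the same plate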); details: HUVEC TNFalpha-induced E-selectin immunofluorescence imaging, at 2 µM; inhibition: stronger effect = higher value; nuclei count: measured here: cell number, toxicity
# [4] = molecular target: Voltage-gated potassium channel subunit beta-2 (Rattus norvegicus) (UniProt P62483); test: KvBeta enzyme negative modulators, primary screen, biochemical, NADPH fluorescence (AID 622;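 active = fluorescence slope higher than the sample average by over 3 SD, cut at about -0.22 in these data, passing the limit was not always enough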;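 note: slope of raw intensity against log time taken from 70 to 1610 s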); details: recombinant KvBeta, 4-cyanobenzaldehyde reduction, at 10 µM, stronger effect = higher value
# Sequence of Voltage-gated potassium channel subunit beta-2 (Rattus norvegicus) (P62483 whole entry, looked up): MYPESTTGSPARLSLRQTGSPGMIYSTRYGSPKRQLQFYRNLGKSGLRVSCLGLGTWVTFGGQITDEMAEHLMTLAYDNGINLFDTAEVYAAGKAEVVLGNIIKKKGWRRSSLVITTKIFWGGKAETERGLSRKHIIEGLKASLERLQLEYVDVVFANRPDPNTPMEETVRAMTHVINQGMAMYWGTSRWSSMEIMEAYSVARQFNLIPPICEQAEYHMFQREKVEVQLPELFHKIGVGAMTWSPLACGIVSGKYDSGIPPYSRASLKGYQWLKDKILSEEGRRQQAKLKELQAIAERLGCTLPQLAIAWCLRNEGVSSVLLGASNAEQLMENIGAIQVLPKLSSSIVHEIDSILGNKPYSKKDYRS
# [5] = molecular target: Voltage-gated potassium channel subunit beta-2 (Rattus norvegicus) (UniProt P62483); test: KvBeta positive modulators, primary screen, biochemical, NADPH fluorescence (AID 623;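 active = NADPH fluorescence slope more negative than the mean of all samples by about 3 SD, 99.7% confidence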;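 note: fluorescence intensity change per second fitted from 20 to 320 s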); details: Recombinant KvBeta, NADPH fluorescence decrease slope, 10 min; at 10 µM; stronger effect = lower value
# [6] = molecular target: Alpha-2C adrenergic receptor (Homo sapiens) (UniProt P18825); test: modulators of alpha2C/GIRK thallium flux, primary screen, cell-based, HEK293 alpha2C/GIRK1/2 (AID 624); details: thallium flux BTC fluorescence, at 10 µM, actives lie on both sides;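 note: slope of fluorescence ratio to pre-addition baseline per second over 15 to 24 s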
# Sequence of Alpha-2C adrenergic receptor (Homo sapiens) (P18825 whole entry, looked up): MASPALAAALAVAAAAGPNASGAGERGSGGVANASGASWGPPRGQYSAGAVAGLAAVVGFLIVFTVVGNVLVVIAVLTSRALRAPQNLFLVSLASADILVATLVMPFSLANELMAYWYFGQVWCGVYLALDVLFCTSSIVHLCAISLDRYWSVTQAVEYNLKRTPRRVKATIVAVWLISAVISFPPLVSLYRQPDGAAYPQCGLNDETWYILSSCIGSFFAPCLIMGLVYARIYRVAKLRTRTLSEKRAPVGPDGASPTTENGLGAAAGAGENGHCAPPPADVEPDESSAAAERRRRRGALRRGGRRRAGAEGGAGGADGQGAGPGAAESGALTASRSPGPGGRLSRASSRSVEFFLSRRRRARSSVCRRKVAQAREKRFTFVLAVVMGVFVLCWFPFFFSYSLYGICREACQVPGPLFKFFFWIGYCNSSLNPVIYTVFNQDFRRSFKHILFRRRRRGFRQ
# [7] = inhibitors of larval lipid processing in zebrafish, primary screen, whole organism, PED6 fluorescence, gall bladder and intestine (AID 686;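 active = a full or partial loss of lipid-probe fluorescence in the fish gall bladder, intestine or both, judged by eye; inactive = no fluorescence loss, or compound toxic to the fish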;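 note: larvae 5 to 7 days old with five fish per well; signal comes from phospholipase A2 cleavage of quenched PED6 carried via bile; overnight exposure to compound and PED6 before scoring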); details: Zebrafish larvae PED6 lipid processing, fluorescence scoring; screened at 20 µM (by protocol)
# How it was run: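 Test system – live zebrafish larvae aged 5-7 days, whole organism · Buffer or medium – E3 fish medium · Reagent – quenched phospholipase substrate PED6, 100 nM final, ingested by larvae · Doses – 20 µM single dose · Incubation – overnight compound and PED6 incubation · Technique – visual fluorescence microscopy scoring of gall bladder, gut · Read-out basis – visual per-well fluorescence inhibition score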
# [8] = inhibitors of Sendai virus-induced IRF3 signaling, primary screen, TLR/RLR signaling modifier project, cell-based, Sendai virus stimulus, luciferase, 10K MLSCN set (AID 602276;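 active = inhibition at or above 50% at 10 µM; inactive = inhibition below 50%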;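 note: firefly luciferase from ISG56 promoter only with Renilla not read in this screen; 0% = Sendai virus plus DMSO and 100% = medium plus DMSO without virus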); details: HEK293 RL24 IRF3 luciferase reporter, at 10 µM, stronger effect = higher value
# [9] = inhibitors of poly I:C-induced TLR3 signaling, primary screen, cell-based, poly I:C stimulus, luciferase, 10K MLSCN set (AID 602277;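 active = inhibition of the reporter signal at or above 50%; inactive = inhibition below 50%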); details: HEK293-TLR3 RL24 IRF3 luciferase reporter, at 10 µM, stronger effect = higher value
compound,measurement,setting,value
O=C(Nc1cc(C(F)(F)F)ccc1N1CCCC1)c1ccc2c(c1)OCO2,cell count,[1],215
same,inhibition,[1],6.7% (inactive)
same,inhibition of aggregation,[2],16.7% (inactive)
same,nuclei count,[2],84.5%
same,inhibition,[3],-54.9% (inactive)
same,nuclei count,[3],103%
same,fluorescence slope,[4],-0.461 (inactive)
same,NADPH fluorescence slope,[5],-2e-05 (inactive)
same,slope,[6],0.00354 (inactive)
same,outcome,[7],inactive
same,inhibition,[8],13% (inactive)
same,inhibition,[9],24.5% (inactive)
Brc1ccc2ncnc(Nc3ccc(N4CCOCC4)cc3)c2c1,cell count,[1],534
same,inhibition,[1],-13.2% (inactive)
same,inhibition of aggregation,[2],8.9% (inactive)
same,nuclei count,[2],106%
same,inhibition,[3],29.5% (inactive)
same,nuclei count,[3],84.4%
same,fluorescence slope,[4],-0.375 (inactive)
same,NADPH fluorescence slope,[5],-5.5e-05 (inactive)
same,slope,[6],0.00328 (inactive)
same,outcome,[7],inactive
same,inhibition,[8],16.4% (inactive)
same,inhibition,[9],1.52% (inactive)
O=C(CSc1ccccc1C(=O)NCCCN1CCCC1=O)NCc1ccco1,cell count,[1],463
same,inhibition,[1],3.8% (inactive)
same,inhibition of aggregation,[2],-6.6% (inactive)
same,nuclei count,[2],98.6%
same,inhibition,[3],-81.8% (inactive)
same,nuclei count,[3],118%
same,fluorescence slope,[4],-0.358 (inactive)
same,NADPH fluorescence slope,[5],-4.3e-05 (inactive)
same,slope,[6],0.00452 (inactive)
same,outcome,[7],inactive
same,inhibition,[8],11.7% (inactive)
same,inhibition,[9],12.7% (inactive)
O=C(CN1CCN(Cc2ccc3c(c2)OCO3)CC1)N1CCc2[nH]c3ccc(F)cc3c2C1,cell count,[1],687
same,inhibition,[1],13.9% (inactive)
same,inhibition of aggregation,[2],6.4% (inactive)
same,nuclei count,[2],96.6%
same,inhibition,[3],34.4% (inactive)
same,nuclei count,[3],101%
same,fluorescence slope,[4],-0.409 (inactive)
same,NADPH fluorescence slope,[5],-6.8e-05 (inactive)
same,slope,[6],0.00435 (inactive)
same,outcome,[7],inactive
same,inhibition,[8],12% (inactive)
same,inhibition,[9],4.08% (inactive)
COC(=O)CCN(C(=O)c1ccc2c(c1)OCO2)c1ccccn1,cell count,[1],730
same,inhibition,[1],2.9% (inactive)
same,inhibition of aggregation,[2],-10.6% (inactive)
same,nuclei count,[2],98.2%
same,inhibition,[3],-0.1% (inactive)
same,nuclei count,[3],89.7%
same,fluorescence slope,[4],-0.4 (inactive)
same,NADPH fluorescence slope,[5],-4.5e-06 (inactive)
same,slope,[6],0.00511 (inactive)
same,outcome,[7],inactive
same,inhibition,[8],17.3% (inactive)
same,inhibition,[9],18% (inactive)
CCn1c(SCC(=O)Nc2ccccc2N2CCCCC2)nc2c1c(=O)n(C)c(=O)n2C,cell count,[1],490
same,inhibition,[1],-5.6% (inactive)
same,inhibition of aggregation,[2],19.9% (inactive)
same,nuclei count,[2],93.1%
same,inhibition,[3],-15.6% (inactive)
same,nuclei count,[3],89.4%
same,fluorescence slope,[4],-0.338 (inactive)
same,NADPH fluorescence slope,[5],-6.7e-05 (inactive)
same,slope,[6],0.00404 (inactive)
same,outcome,[7],inactive
same,inhibition,[8],16.1% (inactive)
same,inhibition,[9],18.7% (inactive)
O=C(Cn1c(=O)oc2ccccc21)N1CCN(c2ccccc2)CC1,cell count,[1],421
same,inhibition,[1],2.6% (inactive)
same,inhibition of aggregation,[2],10% (inactive)
same,nuclei count,[2],99.1%
same,inhibition,[3],-10.5% (inactive)
same,nuclei count,[3],114%
same,fluorescence slope,[4],-0.407 (inactive)
same,NADPH fluorescence slope,[5],-4.3e-05 (inactive)
same,slope,[6],0.00535 (inactive)
same,outcome,[7],inactive
same,inhibition,[8],8.94% (inactive)
same,inhibition,[9],14.4% (inactive)
CSc1nnc(-c2cnccn2)n1Cc1ccccc1,cell count,[1],386
same,inhibition,[1],2.9% (inactive)
same,inhibition of aggregation,[2],-2.6% (inactive)
same,nuclei count,[2],101%
same,inhibition,[3],5.7% (inactive)
same,nuclei count,[3],121%
same,fluorescence slope,[4],-0.481 (inactive)
same,NADPH fluorescence slope,[5],-5.6e-07 (inactive)
same,slope,[6],0.00544 (inactive)
same,outcome,[7],inactive
same,inhibition,[8],-5.1% (inactive)
same,inhibition,[9],2.59% (inactive)
CCOC(=O)C1CCCN(C(=O)Cc2ccc(OC)c(OC)c2)C1 (configuration not stated),cell count,[1],705
same,inhibition,[1],2.6% (inactive)
same,inhibition of aggregation,[2],2.1% (inactive)
same,nuclei count,[2],100%
same,inhibition,[3],-124% (inactive)
same,nuclei count,[3],104%
same,fluorescence slope,[4],-0.443 (inactive)
same,NADPH fluorescence slope,[5],-4.9e-05 (inactive)
same,slope,[6],0.00479 (inactive)
same,outcome,[7],inactive
same,inhibition,[8],18.6% (inactive)
same,inhibition,[9],17.7% (inactive)
CCCCN1CN(S(=O)(=O)c2cccs2)c2nc3ccccc3nc21,cell count,[1],253
same,inhibition,[1],-13% (inactive)
same,inhibition of aggregation,[2],0.5% (inactive)
same,nuclei count,[2],83.1%
same,inhibition,[3],0.2% (inactive)
same,nuclei count,[3],91.6%
same,fluorescence slope,[4],-0.393 (inactive)
same,NADPH fluorescence slope,[5],-5.6e-05 (inactive)
same,slope,[6],0.00634 (inactive)
same,outcome,[7],inactive
same,inhibition,[8],-4.14% (inactive)
same,inhibition,[9],-4.36% (inactive)
COC(=O)c1ccccc1NC(=O)C12CCC(C)(C(=O)O1)C2(C)C (configuration not stated),cell count,[1],358
same,inhibition,[1],1.7% (inactive)
same,inhibition of aggregation,[2],-12.1% (inactive)
same,nuclei count,[2],106%
same,inhibition,[3],29.1% (inactive)
same,nuclei count,[3],92.7%
same,fluorescence slope,[4],-0.433 (inactive)
same,NADPH fluorescence slope,[5],-4.4e-05 (inactive)
same,slope,[6],0.00406 (inactive)
same,outcome,[7],inactive
same,inhibition,[8],20.2% (inactive)
same,inhibition,[9],22.6% (inactive)
